Publication PMC4775309 (Biochemistry, 2016)

Assays:
Test in all cases: Fluorescence quenching binding assay, NADPH-free apoenzyme
[1] = molecular target: T1, wild-type EryKR3^0 (Saccharopolyspora erythraea, UniProt Q03132)
T1 sequence (Q03132 1132-1297 limits assumed): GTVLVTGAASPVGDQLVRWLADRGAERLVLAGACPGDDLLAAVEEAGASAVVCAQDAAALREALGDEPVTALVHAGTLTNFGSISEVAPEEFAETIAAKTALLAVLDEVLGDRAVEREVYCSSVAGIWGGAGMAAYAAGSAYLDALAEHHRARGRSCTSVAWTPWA
Method in brief: (§1)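 Cofactor removed by dialysis, 36 h, against 50 mM potassium phosphate pH 7.5 with 1 M KBr, 5 mM EDTA and 10% glycerol, then 36 h into 50 mM sodium phosphate pH 7.5 with 10% glycerol. Apoenzyme (1 μM) titrated with (±)-2-methyl-3-ketopentanoyl-SNAC (0–50 mM final), 20 min at room temperature. Fluorescence read at pH 7.2 and 30 °C (ex 280, em 338 nm). Quenching (Fapo−Fobs) fitted to a one-site saturation model for Kd.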

[2] = molecular target: T2, wild-type PicKR3^0 (Streptomyces venezuelae, UniProt Q9ZGI4)
T2 sequence (Q9ZGI4 1150-1343 limits assumed): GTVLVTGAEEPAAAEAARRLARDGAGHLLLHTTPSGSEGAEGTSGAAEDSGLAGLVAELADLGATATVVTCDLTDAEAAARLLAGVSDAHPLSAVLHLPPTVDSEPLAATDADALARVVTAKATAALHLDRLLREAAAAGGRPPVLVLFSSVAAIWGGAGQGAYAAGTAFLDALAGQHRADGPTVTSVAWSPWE
Method in brief: as §1

[3] = molecular target: wild-type EryKR1 (Saccharopolyspora erythraea, UniProt Q03131)
Method in brief: as §1

wild-type EryKR1, sequence (Q03131 1613-1790 limits assumed): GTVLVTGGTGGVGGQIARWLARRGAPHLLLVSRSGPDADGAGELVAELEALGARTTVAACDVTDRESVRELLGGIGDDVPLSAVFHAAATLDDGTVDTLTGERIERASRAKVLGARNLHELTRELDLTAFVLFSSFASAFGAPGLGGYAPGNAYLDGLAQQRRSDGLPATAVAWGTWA

Kd [1]: 8 ± 0.4 mM
Kd [2]: 5 ± 0.3 mM
Kd [3]: 7.7 ± 0.4 mM
SMILES: CCC(=O)C(C)C(=O)SCCNC(C)=O (racemic) [compound 1, (±)-2-methyl-3-ketopentanoyl-N-acetycysteamine (SNAC) thioester]
